According to publication PMC10824272 (Biomedicine & pharmacotherapy = Biomedecine & …, 2023):
Several values for one entry are separate records, joined by “and”; a condition that tells them apart may be missing. Identical values can stand only once.

Columns and labels:
[1] = test system: normal IEC-6 cells; experiment: Cell viability; type: cell-based; details: 72 hours
Procedure, shortened: (§1)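 Cells maintained in RPMI plus 10% FBS. Viability read with PrestoBlue reagent per kit protocol after 72 h exposure to test compound.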

[2] = test system: SW480^cld1 cells; experiment: Anoikis-induced apoptosis assay; type: cell-based; details: claudin-1 overexpressed SW480^cld1
Procedure, shortened: (§2)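 Anoikis induced by plating cells on poly-HEMA-coated culture plates. Apoptosis quantified with a cell death detection ELISA. Parental lines were cultured in RPMI with 10% FBS. Claudin-1-overexpressing SW480 and claudin-1-knockdown SW620 derivatives were used.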

[3] = test system: claudin-1 overexpressed PDX tumor; experiment: Chemo-resistant patient-derived xenograft; type: in vivo, athymic nude mice
Procedure, shortened: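 Chemo-resistant PDX tumor fragments (~2mm3) implanted subcutaneously in 6-week-old athymic nude mice. Once tumors were palpable, dosed once weekly for four weeks (n=5 mice/group), vehicle controls included. Caliper volume from […], tracked over time. Tumor sections stained by IHC for Ki67 and cleaved PARP.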

[4] = test system: SW620 cells; experiment: Cell viability; type: cell-based, human
Procedure, shortened: (§3)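 Claudin-1-overexpressing SW480cld1 and SW620 cells grown in RPMI with 10% FBS and exposed for 72 hours to a range of test compound concentrations. Viability measured by PrestoBlue reagent. EC50 calculated from the concentration–viability data.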

[5] = test system: SW620^1C cells; experiment: Anoikis-induced apoptosis assay; type: cell-based, human; details: claudin-1 knockdown SW620^1C
Procedure, shortened: as §2

[6] = Drug toxicity in xenograft mice; type: in vivo
Procedure, shortened: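 Body weight recorded during treatment. BUN determined colorimetrically in plasma and kidney tissue lysate by kit protocol. Mice sacrificed at day 25; AST activity measured in plasma and liver homogenate, followed up to 60 min at regular intervals. n=5 mice/group, means ± SEM.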

[7] = test system: SW480^cld1 cells; experiment: Cell viability; type: cell-based, human
Procedure, shortened: as §3

[8] = Solubility in aqueous buffers; type: physicochemical; details: dissolved in DMSO to 135 μM for MST
[9] = target: T1, human claudin-19 (Homo sapiens, UniProt Q8N6F1); experiment: Microscale thermophoresis; type: binding; details: 25 °C, duplicate acquisitions
T1 sequence (Q8N6F1 1-224): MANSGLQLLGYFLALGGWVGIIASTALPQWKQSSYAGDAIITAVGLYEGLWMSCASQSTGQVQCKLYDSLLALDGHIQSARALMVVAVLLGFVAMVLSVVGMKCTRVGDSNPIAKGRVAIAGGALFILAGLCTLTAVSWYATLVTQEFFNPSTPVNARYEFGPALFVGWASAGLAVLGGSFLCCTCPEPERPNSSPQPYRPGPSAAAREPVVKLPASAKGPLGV
Procedure, shortened: (§4)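 Microscale thermophoresis at 25 °C with 1 μM Cy3-labeled, detergent-purified claudin (human claudin-19, mouse claudin-4 or trypsinized human claudin-1) in HEPES pH 7.4/100 mM NaCl buffer. Test compound dissolved in DMSO and titrated from 135 μM to 4.1 nM. Affinity derived from duplicate acquisitions.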

[10] = target: T2, mouse claudin-4 (Mus musculus, UniProt O35054); experiment: Microscale thermophoresis; type: binding; details: 25 °C, duplicate acquisitions
T2 sequence (O35054 1-210): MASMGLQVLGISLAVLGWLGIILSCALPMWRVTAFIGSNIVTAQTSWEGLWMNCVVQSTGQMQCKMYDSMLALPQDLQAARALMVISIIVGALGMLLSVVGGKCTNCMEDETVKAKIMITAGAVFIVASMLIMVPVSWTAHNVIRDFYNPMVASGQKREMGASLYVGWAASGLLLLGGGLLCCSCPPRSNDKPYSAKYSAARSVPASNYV
Procedure, shortened: as §4

[11] = test system: SW620 cells; experiment: Anoikis-induced apoptosis assay; type: cell-based; details: claudin-1 overexpressed SW620
[12] = target: T3, human claudin-1 (Homo sapiens, UniProt O95832); experiment: Microscale thermophoresis; type: binding
T3 sequence (O95832 1-211): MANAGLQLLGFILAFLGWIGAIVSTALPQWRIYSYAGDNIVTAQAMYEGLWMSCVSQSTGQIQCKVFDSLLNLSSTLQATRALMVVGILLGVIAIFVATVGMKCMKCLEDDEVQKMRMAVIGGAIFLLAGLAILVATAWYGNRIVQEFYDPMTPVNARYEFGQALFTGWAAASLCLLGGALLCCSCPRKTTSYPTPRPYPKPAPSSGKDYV

[13] = test system: trypsinized human claudin-1; experiment: Microscale thermophoresis; type: binding; details: 25 °C, at concentrations shown to bind wild-type claudin-1
Procedure, shortened: as §4

[14] = Tissue bio-distribution in mice; type: in vivo; details: mouse, 5 mg/kg
[15] = test system: HCT116 cells; experiment: Cell viability; type: cell-based, human; details: claudin-1 deficient HCT116 cells; 72 hours
Procedure, shortened: as §1

[16] = target: T4, claudin-1/Src association (Homo sapiens, UniProt O95832); experiment: Claudin-1 immunoprecipitation / Src immunoblot in SW620 cells; type: cell-based; details: 12.5μM and 25μM
T4 sequence (O95832 1-211): T3 sequence (O95832 1-211)

[17] = test system: SW620 cells; experiment: Transwell matrigel invasion assay; type: cell-based, human; details: PDS-0330 25μM; P < 0.0001 vs control and 20A
[18] = Metabolic stability, phase I; type: in vitro ADME, human
Procedure, shortened: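 Phase I stability in human liver microsomes (20 mg/ml stock), 100 mM potassium phosphate pH 7.4, 10 mM MgCl2, 2 mM NADPH. Mix pre-incubated 10 min at 37 °C. Output is percent parent remaining per time point. Elimination rate constant taken from first-order plot of ln area ratio versus time.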

[19] = PDS-0330 5mg/kg and 10mg/kg once/week for four weeks

## O=C(NC(=S)Nc1ccc(-c2nc3ccccc3o2)cc1)c1ccc2ccccc2c1 [PDS-0330, N-((4-(benzo[d]oxazol-2-yl)phenyl)carbamothioyl)-2-naphthamide]
[1]
  effect on cell growth/survival: no effect
[2]
  resistance to anoikis: dramatically reduced the resistance to anoikis
[3]; PDS-0330 5mg/kg and 10mg/kg
  apoptosis in tumors (cleaved PARP, Bcl-xL, survivin): increase in apoptosis
  proliferation in tumors (Ki67): decreased proliferation
[3]; [19]
  mean tumor volume and tumor weight: significantly reduced
  primary tumor growth: reduced primary tumor growth in a statistically significant manner
[4]; Homo sapiens, SW-620, 72 h, read-out: EC50, cell viability
  EC50: 9.3 µM
[4]; PDS-0330 with 5-FU (5μM)
  CI index, % cell survival in combination with 5-FU: < 1
[4]; PDS-0330 with oxaliplatin (1μM)
  effect with oxaliplatin on cell survival: synergistic effect
[5]
  resistance to anoikis: not affecting
[6]; PDS-0330 5mg/Kg and 10mg/Kg, SW620 and SW480^cld1 implanted mice
  body weight among groups at the end of treatment: no statistically significant differences
[6]; kidney tissue and plasma of treated mice
  urea nitrogen (BUN) level: not affected
[6]; plasma and liver homogenate, day 25
  aspartate transaminase (AST) levels: not affected
[7]; Homo sapiens, 72 h, read-out: EC50, cell viability
  EC50: 8.4 µM
[7]; PDS-0330 with 5-FU (5μM)
  CI index, % cell survival in combination with 5-FU: < 1
[8]
  solubility in aqueous buffers: limited solubility
[9]
  Kd: 157 µM and ≥ 100 µM
[10]
  Kd: 92.1 µM and ≥ 100 µM
[11]
  resistance to anoikis: dramatically reduced the resistance to anoikis
[12]; 37°C
  Hill coefficient: ~ 5 and 4.5
[12]; binding affinity, 37°C, fit to Hill-Langmuir equation
  Kd: 44.9 ± 5.6 µM
[12]; equilibrium dissociation constant (Kd), Cy3-labeled human claudin-1, 25 °C, eight independent acquisitions
  Kd: 22.9 ± 3 µM
[12]; human claudin-19 and mouse claudin-4 vs human claudin-1
  binding affinity to other claudin subtypes, fold lower than claudin-1: ~ 4 fold
[13]
  binding to trypsinized and labeled claudin-1: no detectable binding
[14]; both, liver, ip
  concentration at 2 h: 277 ng/g
  concentration at 8 h: 807 ng/g
[14]; both, liver, po
  concentration at 2 h: 17 ng/g
  concentration at 8 h: 5.8 ng/g
  concentration at 24 h: 10.5 ng/g
[14]; both, lungs, ip
  concentration at 24 h: 93.7 ng/g
[14]; both, lungs, po
  concentration at 24 h: 519 ng/g
[14]; liver, ip
  concentration at 24 h: 407 ng/g
[14]; lungs, ip
  concentration at 2 h: 338 ng/g
  concentration at 8 h: 76.9 ng/g
[14]; lungs, po
  concentration at 2 h: 5 ng/g
  concentration at 8 h: 473 ng/g
[15]
  effect on cell growth/survival: no effect
[16]
  association of Src with claudin-1: significantly interferes
[17]
  cell invasion: significantly inhibited
[18]; HLM, phase I metabolism, 60 min
  drug remaining after 60 min: 90%
[18]; phase I
  metabolism in the presence of HLM: < 15%
